High-throughput results (PubChem BioAssay)
p97 inhibitor: inhibitors of human p97 ATPase, primary screen, biochemical; AID 1481, 2009; inhibition, % at 8 µM; recombinant p97 ATPase, Kinase-Glo ATP luminescence, 3 h; actives 0.42% (n = 220,000); in the data active = inhibition above about 15%
APP 5'UTR act: activators of APP 5'UTR luciferase reporter, primary screen, SH-SY5Y cells | AID 1276, 2008 | activation, % at 2 µM | SH-SY5Y APP 5'UTR luciferase reporter, luminescence; zero percent = DMSO vehicle wells | actives 1% (n = 190,000);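 active = activation above a set limit, based on mean plus 3 SD of controls, cut at about 140% in these data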
NF-kB expr up: activators of NF-kB expression in neurons, primary screen, cell-based, HTS | fold change at 12.5 µM | AID 1239, 2008 | actives 1.6% (n = 190,000) | human neuronal cells, NF-kB reporter expression; active compounds read high; in the data active = fold change above about 3.3
Wee1 stabilizer: Wee1 degradation inhibitors, primary screen, cell-based, HeLa, Wee1K328M-luciferase, luminescence; HeLa Luc-Wee1K328M stability; 100% = proteasome inhibitor MG132 effect; actives 1.2% (n = 220,000); Wee1-like protein kinase (Homo sapiens), P30291; reporter increase, % at 5 µM;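 active = activation above the mean of all tested compounds plus 3 SD, set per screening run, cut at about 8.8% in these data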;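 note: cells exposed to compound for 20 h before luminescence read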
Target sequence (P30291 whole entry K328M): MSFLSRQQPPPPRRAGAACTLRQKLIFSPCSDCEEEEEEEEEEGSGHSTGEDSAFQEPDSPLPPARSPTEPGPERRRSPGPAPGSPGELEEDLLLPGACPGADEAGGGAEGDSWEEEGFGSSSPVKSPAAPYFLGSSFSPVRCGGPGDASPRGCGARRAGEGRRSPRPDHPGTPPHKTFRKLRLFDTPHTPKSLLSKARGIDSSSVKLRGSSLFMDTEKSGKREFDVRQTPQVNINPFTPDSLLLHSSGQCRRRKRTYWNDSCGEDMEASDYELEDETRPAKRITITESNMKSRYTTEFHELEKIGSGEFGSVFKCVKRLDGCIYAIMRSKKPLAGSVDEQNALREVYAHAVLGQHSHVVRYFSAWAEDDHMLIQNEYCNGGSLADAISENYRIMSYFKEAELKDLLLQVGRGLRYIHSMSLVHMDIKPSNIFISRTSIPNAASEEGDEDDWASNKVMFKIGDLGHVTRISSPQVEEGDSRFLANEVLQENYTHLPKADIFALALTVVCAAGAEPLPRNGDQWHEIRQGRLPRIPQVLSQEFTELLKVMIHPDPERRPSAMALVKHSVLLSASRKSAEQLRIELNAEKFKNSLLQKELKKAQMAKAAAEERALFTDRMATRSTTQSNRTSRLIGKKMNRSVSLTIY
Mdm2 ligase inh: MDM2-luciferase reporter signal enhancers, primary screen, MDM2 E3 ligase inhibitor project, cell-based, luminescence, 1536-well; cell-based MDM2 ubiquitination luciferase reporter, 2 h; 0 = plate control, 100 = twice control, blank-subtracted; signal enhancement, % at 5 µM; actives 0.11% (n = 210,000); AID 1230, 2008;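 active = signal enhancement of 30% or more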;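 note: luminescence tracks abundance of the self-degrading MDM2-luciferase fusion protein; higher signal means inhibition of MDM2 E3 ligase activity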
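system = mammalian cells stably expressing self-ubiquitinating, self-degrading MDM2 E3–luciferase fusion | quantity = 2000 cells per well seeded | incubation = 4 h cell settling then 2 h compound exposure, 37 °C | signal = SteadyLite luminescence, 15 min reagent step | benchmarks = plate control and blank wells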
STAT1 act: STAT1 signaling activators, primary screen, cell-based, HTS, luciferase reporter; activation (% of control), % at 5.5 µM; AID 932, 2007; actives 2.6% (n = 200,000); NIH 3T3 STAT1-luciferase reporter, IFN-gamma, luminescence; 100% = IFN-gamma alone, no compound;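 active = activation above the screen-wide mean activation plus 3 SD, cut at about 130% in these data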
Wee1 stab conf: Wee1 degradation inhibitors, confirmation, cell-based, HeLa, Wee1K328M-luciferase, luminescence, triplicate | actives 4% (n = 1,100) | HeLa Luc-Wee1K328M degradation; vehicle 0%, proteasome-blocked wells 100% | shares compounds with Wee1 stabilizer | AID 1410, 2008 | activation, % at 5 µM; in the data active = activation above about 8.9%
Numbers stand for hits; . = inactive; / = no result shown. This is a sample that favours compounds with a hit; in the whole collection about 4.6% have one here.

SMILES	p97 inhibitor	APP 5'UTR act	NF-kB expr up	Wee1 stabilizer	Mdm2 ligase inh	STAT1 act	Wee1 stab conf
COC(=O)NNC(=O)c1ccc(C)c(Br)c1	.	.	.	.	.	.	/
Cc1occc1C(=O)N/N=C/C(Br)=C\c1ccccc1	.	/	/	28	.	/	.
Cc1ccc(NC2=CC(=O)CC(c3ccc(Cl)cc3)C2)cc1 (centres undefined)	.	.	.	14.8	.	.	.
O=C(OCC(=O)N1CCc2ccccc2C1)c1cccnc1Cl	.	.	.	.	.	.	/
NS(=O)(=O)c1ccc(NC(=S)NCc2ccco2)cc1	.	.	.	.	.	.	/
O=c1[nH]nc(N2CCOCC2)c(=O)[nH]1	.	/	/	.	.	/	/
O=C1NC(=O)c2cc(NC(=O)C3CCCO3)ccc21 (centres undefined)	.	.	.	16	.	.	.
O=C(c1ccccc1)c1ccccc1C(=O)N1CCN(C(=O)c2ccccc2)CC1	.	.	.	.	.	.	/
CCCCNC(=O)COC(=O)c1ccc(NC(C)=O)cc1	.	.	.	.	.	.	/
CC(C)C1CC(c2csc(N)n2)CCO1 (centres undefined)	.	.	.	13.3	.	.	.
CC(C)=CC[N+]1(C)CCCCC1	.	.	.	.	.	.	/
CC(NC(=O)COC(=O)C1CSC2(C)CCC(=O)N12)C12CC3CC(CC(C3)C1)C2 (centres undefined)	.	.	.	12	.	.	.
O=C(Nc1ccc(Cl)cn1)C1COc2ccccc2O1 (centres undefined)	.	.	.	19.4	.	.	.
O[C@@H]1COC(Nc2ccc(N=Nc3ccccc3)cc2)C[C@@H]1O (some centres undefined)	.	/	/	.	.	/	/
CCC(C)NC(=O)c1ccc(-n2c(=S)[nH]c3ccccc3c2=O)cc1 (centres undefined)	.	.	.	.	.	.	/
O=C(/C(=N/N=C/c1ccc(O)c(O)c1)c1ccccc1)c1ccccc1	.	.	.	.	.	.	/
COC(=O)c1sc2nc(C)c([N+](=O)[O-])c(C)c2c1N	.	.	.	.	.	.	/
O=C(O)c1ccc2nc3c(nc2c1)-c1ccccc1C3=O	.	.	.	17.1	.	.	.
N#CCCn1c(O)c(N=NC(=O)CNC(=O)c2cccs2)c2ccccc21	.	/	/	15	.	/	.
Cc1ccc2nc(SCC(=O)NCC3CCCO3)c(C#N)cc2c1 (centres undefined)	.	.	.	12	.	.	.
CC(C)(CNC(=O)C1CCCC1)CNC(=O)C1CCCC1	.	.	.	11.5	.	.	.
COc1cccc(NC(=S)N2CCN(C/C=C/c3ccccc3)CC2)c1	.	.	.	.	.	.	/
CCOc1cc(/C=N/Nc2nc(-c3cccc(S(=O)(=O)N4CCCC4)c3)cs2)ccc1O	.	.	.	.	.	.	/
Cc1onc(-c2ccccc2)c1C(=O)N1CCN(C)CC1	.	.	.	16.5	.	.	.
Cc1cccc(C)c1NC(=O)/C(C#N)=C/c1cccs1	.	.	.	.	.	.	/
SMILES	p97 inhibitor	APP 5'UTR act	NF-kB expr up	Wee1 stabilizer	Mdm2 ligase inh	STAT1 act	Wee1 stab conf
CC(=O)Nc1ccc(C(O)(C(F)(F)F)C(F)(F)F)cc1	.	.	.	12.0	.	.	.
CC(C)(C)NC(=O)NCCc1ccccc1	.	/	/	13	.	/	.
COc1cc(/C=N/Nc2nc3ccccc3o2)cc(OC)c1O	.	.	.	.	.	.	/
Cc1nn(C)c(Sc2ccccc2N)c1[N+](=O)[O-]	.	.	.	.	.	.	/
O=[N+]([O-])c1ccc(OCC2CC(c3ccccc3)=NO2)cc1 (centres undefined)	.	/	/	.	.	/	/
CCCc1ccc(-c2ccc(/C=C/C(=O)O)cc2)nc1	.	.	.	.	.	.	/
O=C(N/N=C/C(Br)=C\c1ccccc1)c1cccs1	.	/	/	12	.	/	.
Oc1oc(C=Nc2ccc(F)cc2F)c2ccccc12	.	.	.	.	.	.	/
CCN1c2ccccc2-c2nc3ccccc3n2C1c1ccncc1 (centres undefined)	.	.	.	16	.	.	.
O=[N+]([O-])c1ccc(Sc2cccc3cccnc23)c([N+](=O)[O-])c1	.	.	.	16	.	.	.
Cc1nc(NC(=O)c2ccc(Br)o2)sc1C	.	.	4.7	11	.	130	.
c1ccc2c(-c3c[nH]c4ccccc34)c3ccccc3nc2c1	.	.	.	12.2	.	.	.
O=C(Cc1ccc(Br)cc1)Nc1cccc(-c2cn3c(n2)SCC3)c1	.	.	.	.	.	.	/
C/C(=N\NC(=O)c1nc2ccccn2c1C)c1ccc2c(c1)OCO2	.	.	.	12	.	.	.
O=C(/C=C/c1ccc(Cl)c(Cl)c1)N1CCc2ccccc21	.	.	.	19.1	.	.	.
COCc1c(C(=O)N/N=C/c2cccc3ccccc23)nnn1-c1nonc1N	.	.	.	.	.	.	/
Cc1ccc(N2CCN(C(=O)N3CCOCC3)CC2)cc1C	.	.	.	11.7	.	.	.
COc1ccc(N2CCN(C(=O)CCN3C(=S)NC(C)(C)CC3C)CC2)cc1 (centres undefined)	.	.	.	11	.	.	.
Cc1ccc(C)c(S(=O)(=O)N2CCN(CC(=O)Nc3sccc3C#N)CC2)c1	.	.	.	14	.	.	.
O=C(COC(=O)Cc1ccccc1F)Nc1ccc(F)cc1F	.	.	.	.	.	.	/
COc1ccc(N2C(=NC(C)=O)SC3CS(=O)(=O)CC32)cc1OC (centres undefined)	.	.	.	.	.	.	/
CN1/C(=C\C(=O)COC(=O)CNC(=O)c2ccccc2F)C(C)(C)c2ccccc21	.	/	.	23	.	.	.
O=C(NCC1CCCO1)c1ccc2c(=O)n(-c3ccccc3)c(=S)[nH]c2c1 (centres undefined)	.	.	.	.	.	.	/
